ChEMBL document CHEMBL1772943, “Potent, selective, and orally available benzoisothiazolone phosphomannose isomerase inhibitors as probes for congenital disorder of glycosylation Ia” (J Med Chem, 2011)
Converted amounts (≈) assume the structure as drawn.

Assays:
Phosphomannomutase 2 = molecular target: T1, Phosphomannomutase 2 (Homo sapiens, UniProt O15305); experiment: Inhibition of human purified PMM2
T1 sequence (O15305 whole entry): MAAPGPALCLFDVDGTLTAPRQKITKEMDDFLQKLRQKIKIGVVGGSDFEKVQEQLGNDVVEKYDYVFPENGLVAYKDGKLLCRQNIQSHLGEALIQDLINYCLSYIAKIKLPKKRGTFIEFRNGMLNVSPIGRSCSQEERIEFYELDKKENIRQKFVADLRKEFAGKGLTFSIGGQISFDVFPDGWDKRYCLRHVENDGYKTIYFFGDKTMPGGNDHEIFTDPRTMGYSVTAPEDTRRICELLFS

[1] = molecular target: T2, Mannose-6-phosphate isomerase (Homo sapiens, UniProt P34949); experiment: Inhibition of human purified phosphomannose isomerase
T2 sequence (P34949 whole entry): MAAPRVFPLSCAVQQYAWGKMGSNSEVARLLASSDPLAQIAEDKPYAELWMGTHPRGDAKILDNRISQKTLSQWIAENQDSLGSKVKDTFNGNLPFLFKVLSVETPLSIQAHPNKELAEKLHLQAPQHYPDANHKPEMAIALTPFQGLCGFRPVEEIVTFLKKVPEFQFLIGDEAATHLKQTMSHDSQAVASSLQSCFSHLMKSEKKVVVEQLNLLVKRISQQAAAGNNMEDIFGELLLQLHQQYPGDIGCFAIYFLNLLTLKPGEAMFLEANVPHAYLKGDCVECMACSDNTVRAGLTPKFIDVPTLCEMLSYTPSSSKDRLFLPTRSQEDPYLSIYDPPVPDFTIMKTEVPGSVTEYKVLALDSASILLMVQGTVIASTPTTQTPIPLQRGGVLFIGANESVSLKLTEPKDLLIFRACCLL

[2] = Solubility of the compound at pH 7.4; format: physicochemical; conditions: buffer
[3] = Metabolic stability of the compound in mouse plasma assessed as compound remaining at 10 uM after 3 hrs by LC/MS/MS analysis; format: ADME, cell-free; conditions: read-out: Stability
In short: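 Fresh mouse plasma with test article at 10 μM, run in duplicate at 37 °C. Sampled at t=0 and t=3 h; % parent remaining quantified by LC/MS/MS.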

Liver = experiment: Metabolic stability of the compound in rat liver S9 fraction at 10 uM after 2 hrs by LCMS analysis in presence of GSH transferase; format: ADME, subcellular; conditions: s9, 2 h
In short: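 The reaction was quenched by acetonitrile precipitation, and the supernatant was dried and reconstituted. Positive-ion electrospray LCMS tracked parent compound and GSH conjugates. Run in triplicate, with diclofenac as positive control.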

[4] = Metabolic stability of the compound in mouse liver microsomes assessed as compound remaining at 10 uM after 1 hr by LC/MS/MS analysis; format: ADME, Microsome; conditions: read-out: Stability
In short: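 Mouse liver microsomes at 0.5 mg/ml, test article at 10 μM, duplicate, 37 °C. Aliquots at t=0 and t=1 h; % parent remaining by LC/MS/MS. Positive control phenacetin conversion to acetaminophen; negative control NADPH-deficient mixture.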

HeLa = experiment: Cytotoxicity against human HeLa cells at 12.5 to 100 uM after 2 hrs; format: cell-based
In short: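 HeLa cells at 70% confluency were preincubated with compound for 2 h at 37°C. They were then labelled with 50 μCi/mL ³H-mannose and 5 μCi/mL ³⁵S-Met/Cys for 1 h at 37°C, washed, and lysed in 10 mM Tris pH 7.4 with 1% NP-40. Proteins were precipitated with 10% TCA. ³⁵S incorporation read protein synthesis and toxicity; DMSO-treated cells served as the reference.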

[5] = Cmax in C57BL/6 mouse at 20 mg/kg, po; format: ADME, organism-based; design: dose 20 mg/kg, route oral; conditions: in vivo
In short: (§1)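 C57BL/6 mice, n=3 per dose, given single oral dose of 20 mg/kg (5 mg/kg IV arm run in parallel). Animals sacrificed for blood at 0.5, 1, 2, 4 and 6 hr after oral dosing; plasma separated by centrifugation, stored at -20°C, extracted with 2-fold excess acetonitrile, vortexed 3 min, centrifuged 15 min (7500g), supernatant quantified by LCMS.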

[6] = AUC (0 to t) in C57BL/6 mouse at 20 mg/kg, po; format: ADME, organism-based; design: dose 20 mg/kg, route oral; conditions: plasma; in short: as §1
[7] = Half life in C57BL/6 mouse at 20 mg/kg, po; format: ADME, organism-based; design: dose 20 mg/kg, route oral; conditions: in vivo
In short: (§2)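 C57BL/6 mice, n=3 per dose, dosed 5 mg/kg IV and 20 mg/kg PO. Blood collected at PO 0.5, 1, 2, 4, 6 hr and IV 10 min, 0.5, 1, 2, 4, 6 hr. Plasma separated by centrifugation, stored at -20°C, extracted with 2-fold excess acetonitrile (vortex 3 min, 15 min at 7500g), supernatant analysed by LCMS.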

Mus musculus = experiment: Oral bioavailability in C57BL/6 mouse at 20 mg/kg; format: ADME, organism-based; conditions: in vivo; in short: as §2
in vivo = conditions: C57BL/6, mouse, po, 20 mg/kg
[8] = Inhibition of human purified phosphomannose isomerase

| Structure (SMILES) | IC50 (Phosphomannomutase 2) | IC50 [1] | other results |
| --- | --- | --- | --- |
| Cc1ccccc1-n1sc2cc(F)ccc2c1=O | > 20 µM | – | – |
| Cc1ccc(-n2sc3ccccc3c2=O)cc1 | > 20 µM | 5.2 µM | – |
| O=c1c2cc(F)ccc2sn1-c1ccccc1 | > 80 µM | – | solubility [2]: 3.8 µg/mL (≈ 15.5 µM); remaining at 3 h, 10 µM [3]: 99%; Stability (Liver): Stable; remaining at 1 h, 10 µM [4]: 85%; Activity (HeLa): Non-toxic; Cmax [5]: 0.162 µM; AUC(0-t) [6]: 305 nM·h; half-life [7]: 1.3 h; F (Mus musculus): 35%; Tmax (in vivo): 0.75 h |
| Cc1ccc(C)c(-n2sc3ccccc3c2=O)c1 | – | 6.6 µM | – |
| O=c1c2cc(F)ccc2sn1-c1ccc(F)cc1 | > 80 µM | – | – |
| Cc1ccc(C)c(-n2sc3ccc(F)cc3c2=O)c1 | – | – | solubility [2]: 11 µg/mL (≈ 40.2 µM); remaining at 1 h, 10 µM [4]: 81% |
| Cc1ccc(C)c(N2Cc3ccccc3C2=O)c1 | – | > 10 µM | – |
| O=c1c2ccccc2sn1-c1cccc(Cl)c1 | > 20 µM | – | – |
| Cc1cccc(-n2sc3ccccc3c2=O)c1 | > 20 µM | – | – |
| O=c1c2cc(F)ccc2sn1-c1ccccc1F | > 20 µM | – | – |
| O=c1c2cc(F)ccc2sn1-c1ccc(Cl)cc1 | > 20 µM | – | – |
| O=c1c2ccccc2sn1-c1ccc2ccccc2c1 | > 20 µM | – | – |
| O=c1c2ccccc2sn1-c1cccc(I)c1 | > 20 µM | – | – |
| CN(C)c1cccc(-n2sc3ccccc3c2=O)c1 | > 20 µM | – | – |
| O=c1c2ccccc2sn1-c1cccc(C(F)(F)F)c1 | 13.9 µM | – | – |
| COc1cccc(-n2sc3ccccc3c2=O)c1 | > 10 µM | – | – |
| O=c1c2ccccc2sn1-c1ccc(C(F)(F)F)cc1 | > 20 µM | > 20 µM | – |
| CN(C)c1ccc(-n2sc3ccccc3c2=O)cc1 | 13.3 µM | 1.9 µM | – |
| O=c1c2cc(F)ccc2sn1-c1cccc(F)c1 | > 20 µM | – | – |
| CC(C)(C)c1ccc(-n2sc3ccccc3c2=O)cc1 | > 20 µM | – | solubility [2]: 2.5 µg/mL (≈ 8.82 µM); remaining at 3 h, 10 µM [3]: 10%; remaining at 1 h, 10 µM [4]: 62%; Activity (HeLa): Non-toxic |
| CCOC(=O)c1ccc(-n2sc3ccccc3c2=O)cc1 | > 20 µM | – | – |
| Cc1ccc(C)c(-n2sc3cc(F)ccc3c2=O)c1 | – | 1 µM | solubility [2]: 22.5 µg/mL (≈ 82.3 µM); remaining at 3 h, 10 µM [3]: 48%; remaining at 1 h, 10 µM [4]: 82.3% |
| O=C1c2ccccc2SC1c1ccccc1 (stereo not drawn) | – | > 10 µM | – |
| NC(=O)C1(NC(=O)CCCNc2ccc(Cl)cc2Cl)Cc2ccccc2C1 | – | 50 µM | – |
| NC(=O)C1(NC(=O)CCCSc2ccc(Cl)cc2Cl)Cc2ccccc2C1 | – | 14 µM | – |
| NC(=O)C1(NC(=O)CCCOc2ccc(Cl)cc2Cl)Cc2ccccc2C1 | – | – | IC50 [8]: 40 µM |
| O=c1c2ccccc2sn1-c1ccc(Cl)cc1 | > 20 µM | – | – |
